Results: ChEMBL document CHEMBL1649231, “In vitro activities of panduratin A against clinical Staphylococcus strains” (2009)
In brackets after ≈: the same amount, converted by molar mass.

What was measured:
Assay type in all cases: functional
Staphylococcus aureus [1] = assay: Antimicrobial activity against methicillin-resistant Staphylococcus aureus after 24 hrs by broth microdilution method
Method in brief: (§1)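 Clinical isolates came from blood, body fluids, genital secretions, pus or sputum, identified conventionally or by Vitek. MICs were run by CLSI M7-A6 broth microdilution in Mueller-Hinton broth with 5 × 10^5 CFU/ml inoculum. Agents were twofold serially diluted, starting from 10% DMSO. Drug-free and uninoculated controls were included. Plates were incubated aerobically at 37°C for 24 h; MIC is the lowest concentration giving no visible growth.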

[2] = test system: Staphylococcus haemolyticus; assay: Antimicrobial activity against methicillin-resistant coagulase-negative Staphylococcus haemolyticus after 24 hrs by broth microdilution method; method in brief: as §1
[3] = test system: Staphylococcus epidermidis; assay: Bactericidal activity against methicillin-resistant coagulase-negative Staphylococcus epidermidis after 24 hrs by plate counting method; details: for MBC: Staphylococcus epidermidis, 24 h
[4] = test system: Staphylococcus epidermidis; assay: Antimicrobial activity against methicillin-resistant coagulase-negative Staphylococcus epidermidis assessed as susceptible isolates after 24 hrs by broth microdilution method
Staphylococcus hominis [5] = assay: Bactericidal activity against methicillin-resistant coagulase-negative Staphylococcus hominis after 24 hrs by plate counting method; details: for MBC: Staphylococcus hominis, 24 h
Staphylococcus aureus [6] = assay: Bactericidal activity against methicillin-susceptible Staphylococcus aureus after 24 hrs by plate counting method; details: for MBC: Staphylococcus aureus, 24 h
Method in brief: (§2)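 Clinical staphylococcal isolates from patient body fluids, blood, genital secretions, pus or sputum; species by conventional methods or Vitek. Twofold dilutions in Mueller-Hinton broth, inoculum 5 × 10^5 CFU/ml, 37°C aerobic 24 h (CLSI M7-A6 microdilution). About 100 μl from each well without visible growth spread on MHA; 37°C 24 h. MBC = lowest concentration giving no growth on agar.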

Staphylococcus hominis [7] = assay: Antimicrobial activity against methicillin-resistant coagulase-negative Staphylococcus hominis after 24 hrs by broth microdilution method; method in brief: as §1
Staphylococcus aureus [8] = assay: Bactericidal activity against methicillin-resistant Staphylococcus aureus after 24 hrs by plate counting method; details: for MBC: Staphylococcus aureus, 24 h
Staphylococcus aureus [9] = assay: Antimicrobial activity against methicillin-resistant Staphylococcus aureus assessed as resistant isolates after 24 hrs by broth microdilution method
Staphylococcus aureus [10] = assay: Antimicrobial activity against methicillin-susceptible Staphylococcus aureus assessed as susceptible isolates after 24 hrs by broth microdilution method
Staphylococcus aureus [11] = assay: Antimicrobial activity against methicillin-resistant Staphylococcus aureus assessed as susceptible isolates after 24 hrs by broth microdilution method
Staphylococcus simulans [12] = assay: Bactericidal activity against methicillin-resistant coagulase-negative Staphylococcus simulans after 24 hrs by plate counting method; details: for MBC: Staphylococcus simulans, 24 h; method in brief: as §2
Mammaliicoccus sciuri [13] = assay: Antimicrobial activity against methicillin-resistant coagulase-negative Staphylococcus sciuri assessed as susceptible isolates after 24 hrs by broth microdilution method
Mammaliicoccus sciuri [14] = assay: Antimicrobial activity against methicillin-resistant coagulase-negative Staphylococcus sciuri assessed as resistant isolates after 24 hrs by broth microdilution method
Mammaliicoccus sciuri [15] = assay: Bactericidal activity against methicillin-resistant coagulase-negative Staphylococcus sciuri after 24 hrs by plate counting method; details: for MBC: Mammaliicoccus sciuri, 24 h; method in brief: as §2
Staphylococcus hominis [16] = assay: Antimicrobial activity against methicillin-susceptible coagulase-negative Staphylococcus hominis assessed as resistant isolates after 24 hrs by broth microdilution method
[17] = test system: Staphylococcus epidermidis; assay: Antimicrobial activity against methicillin-susceptible coagulase-negative Staphylococcus epidermidis assessed as resistant isolates after 24 hrs by broth microdilution method
[18] = test system: Staphylococcus haemolyticus; assay: Antimicrobial activity against methicillin-susceptible coagulase-negative Staphylococcus haemolyticus assessed as susceptible isolates after 24 hrs by broth microdilution method
Staphylococcus simulans [19] = assay: Bactericidal activity against methicillin-susceptible coagulase-negative Staphylococcus simulans after 24 hrs by plate counting method; details: for MBC: Staphylococcus simulans, 24 h; method in brief: as §2
Mammaliicoccus sciuri [20] = assay: Antimicrobial activity against methicillin-susceptible coagulase-negative Staphylococcus sciuri after 24 hrs by broth microdilution method; method in brief: as §1

Molecule `CC[C@H]1OC(=O)[C@H](C)[C@@H](O[C@H]2C[C@@](C)(OC)[C@@H](O)[C@H](C)O2)[C@H](C)[C@@H](O[C@@H]2O[C@H](C)C[C@H](N(C)C)[C@H]2O)[C@](C)(O)C[C@@H](C)C(=O)[C@H](C)[C@@H](O)[C@]1(C)O` [ERYTHROMYCIN] has an MIC50 (Staphylococcus aureus [1]) of 32 µg/mL (≈ 43.6 µM), an MIC90 (Staphylococcus aureus [1]) of 64 µg/mL (≈ 87.2 µM) and an MIC50 [2] of 16 µg/mL (≈ 21.8 µM). For the same molecule, the MIC90 [2] was 32 µg/mL (≈ 43.6 µM), the MBC50 [3] was 32 µg/mL (≈ 43.6 µM) and the MBC [3] was 1 µg/mL (≈ 1.36 µM). For the same molecule, the Activity [4] was 11%, the MBC50 (Staphylococcus hominis [5]) was 32 µg/mL (≈ 43.6 µM) and the MBC (Staphylococcus hominis [5]) was 1 µg/mL (≈ 1.36 µM). The MBC50 (Staphylococcus aureus [6]) was 4 µg/mL (≈ 5.45 µM), the MBC (Staphylococcus aureus [6]) was 1 µg/mL (≈ 1.36 µM) and the MIC50 (Staphylococcus hominis [7]) was 16 µg/mL (≈ 21.8 µM). For the same molecule, the MIC90 (Staphylococcus hominis [7]) was 32 µg/mL (≈ 43.6 µM), the MBC (Staphylococcus aureus [8]) was 32 µg/mL (≈ 43.6 µM) and the Activity (Staphylococcus aureus [9]) was 100%. The Activity (Staphylococcus aureus [10]) was 56%, the Activity (Staphylococcus aureus [11]) was 0% and the MBC50 (Staphylococcus simulans [12]) was 32 µg/mL (≈ 43.6 µM). It also gave an MBC (Staphylococcus simulans [12]) of 1 µg/mL (≈ 1.36 µM), an Activity (Mammaliicoccus sciuri [13]) of 15% and an Activity (Mammaliicoccus sciuri [14]) of 74%. It also gave an MBC50 (Mammaliicoccus sciuri [15]) of 32 µg/mL (≈ 43.6 µM), an MBC (Mammaliicoccus sciuri [15]) of 1 µg/mL (≈ 1.36 µM) and an Activity (Staphylococcus hominis [16]) of 27%. The Activity [17] was 27%, the Activity [18] was 50% and the MBC50 (Staphylococcus simulans [19]) was 2 µg/mL (≈ 2.73 µM). For the same molecule, the MBC (Staphylococcus simulans [19]) was 1 µg/mL (≈ 1.36 µM), the MIC (Mammaliicoccus sciuri [20]) was 0.5 µg/mL (≈ 0.681 µM) and the MIC50 (Mammaliicoccus sciuri [20]) was 0.5 µg/mL (≈ 0.681 µM). For the same molecule, the MIC90 (Mammaliicoccus sciuri [20]) was 16 µg/mL (≈ 21.8 µM).
`C[C@H]1COc2c(N3CCN(C)CC3)c(F)cc3c(=O)c(C(=O)O)cn1c23.C[C@H]1COc2c(N3CCN(C)CC3)c(F)cc3c(=O)c(C(=O)O)cn1c23.O` [LEVOFLOXACIN] was tested, and the MIC50 (Staphylococcus aureus [1]) was 8 µg/mL, the MIC90 (Staphylococcus aureus [1]) was 128 µg/mL and the MIC [2] was 0.25 µg/mL. The MIC50 [2] was 0.25 µg/mL, the MIC90 [2] was 4 µg/mL and the MBC50 [3] was 4 µg/mL. The MBC90 [3] was 16 µg/mL, the MBC [3] was 0.5 µg/mL and the Activity [4] was 26%. It also gave an MBC50 (Staphylococcus hominis [5]) of 4 µg/mL, an MBC90 (Staphylococcus hominis [5]) of 16 µg/mL and an MBC (Staphylococcus hominis [5]) of 0.5 µg/mL. The MBC50 (Staphylococcus aureus [6]) was 1 µg/mL, the MBC90 (Staphylococcus aureus [6]) was 8 µg/mL and the MBC (Staphylococcus aureus [6]) was 0.125 µg/mL. The MIC (Staphylococcus hominis [7]) was 0.25 µg/mL, the MIC50 (Staphylococcus hominis [7]) was 0.25 µg/mL and the MIC90 (Staphylococcus hominis [7]) was 4 µg/mL. The MBC50 (Staphylococcus aureus [8]) was 16 µg/mL, the MBC90 (Staphylococcus aureus [8]) was 512 µg/mL and the MBC (Staphylococcus aureus [8]) was 0.5 µg/mL. For the same molecule, the Activity (Staphylococcus aureus [9]) was 82%, the Activity (Staphylococcus aureus [10]) was 81% and the Activity (Staphylococcus aureus [11]) was 18%. It also gave an MBC50 (Staphylococcus simulans [12]) of 4 µg/mL, an MBC90 (Staphylococcus simulans [12]) of 16 µg/mL and an MBC (Staphylococcus simulans [12]) of 0.5 µg/mL. For the same molecule, the Activity (Mammaliicoccus sciuri [13]) was 15%, the Activity (Mammaliicoccus sciuri [14]) was 59% and the MBC50 (Mammaliicoccus sciuri [15]) was 4 µg/mL. It also gave an MBC90 (Mammaliicoccus sciuri [15]) of 16 µg/mL, an MBC (Mammaliicoccus sciuri [15]) of 0.5 µg/mL and an Activity (Staphylococcus hominis [16]) of 4%. For the same molecule, the Activity [17] was 4%, the Activity [18] was 96% and the MBC50 (Staphylococcus simulans [19]) was 1 µg/mL. It also gave an MBC90 (Staphylococcus simulans [19]) of 4 µg/mL, an MBC (Staphylococcus simulans [19]) of 0.5 µg/mL and an MIC (Mammaliicoccus sciuri [20]) of 0.25 µg/mL. It also gave an MIC50 (Mammaliicoccus sciuri [20]) of 0.25 µg/mL and an MIC90 (Mammaliicoccus sciuri [20]) of 0.5 µg/mL.
